Columns and labels:
[1] = system: Bacillus subtilis subsp. subtilis str. 168; test: Inhibition of Bacillus subtilis 168 RNA polymerase subunit beta' CH region interaction with full length sigmaA at 15 uM by ELISA relative to control
In short: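 ELISA measuring binding of B. subtilis σA to the β'-CH region of core RNAP with compound at 15 μM. Signal expressed as a percentage of the positive control (σA–β'-CH interaction without inhibitor, set at 100%).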

Escherichia coli = test: Growth inhibition of Escherichia coli DH5[alpha] at 0.2 mM measured every 10 mins over 16 hrs relative to control; type: functional; conditions: read-out: GI
In short: (§1)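 Cultures grown with compound at 0.2 mM; growth expressed as a percentage of the untreated positive control (growth without inhibitor, taken as 100%). B. subtilis (Gram-positive) and E. coli (Gram-negative) assayed in parallel.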

Bacillus subtilis = test: Growth inhibition of Bacillus subtilis 168 at 0.2 mM measured every 10 mins over 16 hrs relative to control; type: functional; conditions: subsp. subtilis str. 168, read-out: GI; in short: as §1

Structure (SMILES): COc1cc(OC)c2cc(C(=O)O)[nH]c2c1/C=C1\SC(=S)NC1=O
- inhibition [1]: 36%
- inhibition of growth at 200 µM (Escherichia coli): 26%
- inhibition of growth at 200 µM (Bacillus subtilis): 0%

Structure (SMILES): COc1cc(OC)c2cc(C(=O)O)[nH]c2c1C=C1C(=O)NC(=S)NC1=O
- inhibition [1]: 71%
- inhibition of growth at 200 µM (Escherichia coli): 0%
- inhibition of growth at 200 µM (Bacillus subtilis): 0%

Structure (SMILES): C=CCN1C(=O)/C(=C/c2c(OC)cc(OC)c3c(-c4ccccc4)c[nH]c23)SC1=S
- inhibition [1]: 0%
- inhibition of growth at 200 µM (Escherichia coli): 66%
- inhibition of growth at 200 µM (Bacillus subtilis): 44%

Structure (SMILES): COc1cc(OC)c2c(-c3ccc(Cl)cc3)c[nH]c2c1/C=C1\SC(=S)NC1=O
- inhibition [1]: 21%
- inhibition of growth at 200 µM (Escherichia coli): 15%
- inhibition of growth at 200 µM (Bacillus subtilis): 0%

Structure (SMILES): COc1cc(OC)c2c(-c3ccc(Cl)cc3)c[nH]c2c1C=C1C(=O)NC(=O)NC1=O
- inhibition [1]: 15%
- inhibition of growth at 200 µM (Escherichia coli): 30%
- inhibition of growth at 200 µM (Bacillus subtilis): 41%

Structure (SMILES): COc1cc(OC)c2c(-c3ccccc3)c[nH]c2c1C=C1C(=O)NC(=S)NC1=O
- inhibition [1]: 14%
- inhibition of growth at 200 µM (Escherichia coli): 0%
- inhibition of growth at 200 µM (Bacillus subtilis): 0%

Structure (SMILES): COc1cc(OC)c2c(-c3ccccc3)c[nH]c2c1C=C1C(=O)NC(=O)NC1=O
- inhibition [1]: 45%
- inhibition of growth at 200 µM (Escherichia coli): 0%
- inhibition of growth at 200 µM (Bacillus subtilis): 83%

Structure (SMILES): COc1cc(OC)c2c(-c3ccccc3)c[nH]c2c1/C=C1\SC(=S)NC1=O
- inhibition [1]: 17%
- inhibition of growth at 200 µM (Escherichia coli): 45%
- inhibition of growth at 200 µM (Bacillus subtilis): 44%

Structure (SMILES): COC(=O)c1cc2c(OC)cc(OC)c(/C=C3\SC(=S)NC3=O)c2[nH]1
- inhibition [1]: 3%
- inhibition of growth at 200 µM (Escherichia coli): 28%
- inhibition of growth at 200 µM (Bacillus subtilis): 45%

Structure (SMILES): COC(=O)c1cc2c(OC)cc(OC)c(C=C3C(=O)NC(=O)NC3=O)c2[nH]1
- inhibition [1]: 28%
- inhibition of growth at 200 µM (Escherichia coli): 20%
- inhibition of growth at 200 µM (Bacillus subtilis): 89%

Structure (SMILES): C=CCN1C(=O)/C(=C/c2c(OC)cc(OC)c3cc(C(=O)O)[nH]c23)SC1=S
- inhibition [1]: 74%
- inhibition of growth at 200 µM (Escherichia coli): 30%
- inhibition of growth at 200 µM (Bacillus subtilis): 21%

Structure (SMILES): C=CCN1C(=O)/C(=C/c2c(OC)cc(OC)c3c(-c4ccc(Cl)cc4)c[nH]c23)SC1=S
- inhibition [1]: 34%
- inhibition of growth at 200 µM (Escherichia coli): 14%
- inhibition of growth at 200 µM (Bacillus subtilis): 8%

Structure (SMILES): COC(=O)c1cc2c(OC)cc(OC)c(C=C3C(=O)NC(=S)NC3=O)c2[nH]1
- inhibition [1]: 17%
- inhibition of growth at 200 µM (Escherichia coli): 57%
- inhibition of growth at 200 µM (Bacillus subtilis): 91%

Structure (SMILES): COc1cc(OC)c2c(-c3ccc(Cl)cc3)c[nH]c2c1C=C1C(=O)NC(=S)NC1=O
- inhibition [1]: 14%
- inhibition of growth at 200 µM (Escherichia coli): 24%
- inhibition of growth at 200 µM (Bacillus subtilis): 0%

Structure (SMILES): COc1cc(OC)c2cc(C(=O)O)[nH]c2c1C=C1C(=O)NC(=O)NC1=O
- inhibition [1]: 28%
- inhibition of growth at 200 µM (Escherichia coli): 0%
- inhibition of growth at 200 µM (Bacillus subtilis): 0%

Structure (SMILES): C=CCN1C(=O)/C(=C/c2c(OC)cc(OC)c3cc(C(=O)OCc4ccccc4)[nH]c23)SC1=S
- inhibition [1]: 63%
- inhibition of growth at 200 µM (Escherichia coli): 28%
- inhibition of growth at 200 µM (Bacillus subtilis): 6%

Structure (SMILES): C=CCN1C(=O)/C(=C/c2c(OC)cc(OC)c3cc(C(=O)OC)[nH]c23)SC1=S
- inhibition [1]: 46%
- inhibition of growth at 200 µM (Escherichia coli): 79%
- inhibition of growth at 200 µM (Bacillus subtilis): 22%

From ChEMBL document CHEMBL4043208, “Small molecule inhibitors of bacterial transcription complex formation” (2017)
